# Measurements pooled from the literature.
# Each line is one published result; the experiments were not run side by side.
# Target: Serine/threonine-protein kinase 33 (STK33, Homo sapiens, UniProt Q9BYT3)
SMILES,effect on,mode,method,concentration,measurement,value
CN1CC(Oc2cnc(C#N)cc2-c2ccn3nc(NC(=O)C4CC4)cc3c2)C1,enzyme activity,inhibitor,,1 µM,inhibition,-3%
CCCOc1ccc(OC)c(F)c1C(=O)c1ccc(C(=O)N[C@@H]2CNC[C@H]2NC(=O)c2ccc3[nH]ncc3c2)cc1,enzyme activity,inhibitor,,10 µM,remaining activity,7%
COc1cc(Nc2cnc(C#N)c(O[C@H](C)CN(C)C)n2)ncc1-c1cnn(C)c1,enzyme activity,inhibitor,radiometric,10 µM,remaining activity,16%
Cn1nc(C(=O)NCc2ccc(C(=O)O)cc2)cc1-c1ccc2[nH]ccc2c1,cell-free assay,,competition with immobilised ligand,0.1 µM,remaining binding,87%
Cc1sc(C(=O)NC2COC2)cc1-n1cc(NC(=O)Nc2c(F)cccc2Cl)cn1,enzyme activity,inhibitor,,10 µM,remaining activity,87.6%
Cc1ccc(Nc2nccc(N(C)c3ccc4c(C)n(C)nc4c3)n2)cc1S(N)(=O)=O,enzyme activity,inhibitor,,0.3 µM,inhibition,-2%
Cc1cc(NC(=O)c2cccc(S(F)(F)(F)(F)F)c2)cc(-n2ccn3nc(-c4cccnc4)cc23)c1,cell-free assay,,competition with immobilised ligand,1 µM,remaining binding,87.8%
FC(F)(F)Oc1cccc(-c2cnc3ccc(-c4ccncc4)nn23)c1,enzyme activity,inhibitor,radiometric,1 µM,activity vs control,95%
O=C(Nc1cnn(-c2csc(C(=O)NC3COC3)c2)c1)Nc1c(F)cccc1Cl,enzyme activity,inhibitor,,5 µM,remaining activity,81.8%
CC(C)(O)[C@H]1CC[C@H](Nc2ccc3ncc(-c4cccc(C(F)(F)F)c4)n3n2)CC1,enzyme activity,inhibitor,,1 µM,remaining activity,40.5%
CCN(CC)c1ccc(C2=NNC(=O)CC2C)cc1[N+](=O)[O-] (stereo not shown),enzyme activity,inhibitor,,10 µM,remaining activity,102%
Cn1cnc(Br)c1C1=CN(c2ncnc3[nH]cnc23)CCS1,enzyme activity,inhibitor,radiometric,2 µM,inhibition,78.4%
CC(C)c1ccc(NC(=O)c2cccs2)c(-c2nc3ccccc3[nH]c2=O)c1,enzyme activity,inhibitor,,1 µM,activity vs control,39%
CN(C)c1ncnc(-c2ccc3nc(Nc4cc(CN5CCN(C(=O)CC(F)(F)F)CC5)ccn4)[nH]c3c2)c1Cl,cell-free assay,,competition with immobilised ligand,1 µM,remaining binding,100%
Cc1cnc(NC2CCOCC2)nc1-n1cnc(C(=O)NC(CN)c2cc(F)cc(Cl)c2)c1 (stereo not shown),enzyme activity,inhibitor,radiometric,1 µM,remaining activity,71%
CCc1ccccc1C(=O)Nc1n[nH]c2c(C)c(F)c(C3C(C#N)=C(C)N(C)C(C)=C3C#N)cc12,cell-free assay,,competition with immobilised ligand,1 µM,remaining binding,100%
COc1cc(/C=C/C(=O)CC(=O)/C=C/c2ccc(O)c(OC)c2)ccc1O,enzyme activity,inhibitor,,1 µM,activity vs control,25%
Cn1nc(C(F)(F)F)cc1-c1cnc(N2CCc3cc(S(=O)(=O)Nc4c(F)cc(Cl)cc4F)cc(N4CCCC4=O)c32)nc1,cell-free assay,,competition with immobilised ligand,1 µM,remaining binding,100%
Cn1cncc1C1=CN(c2ncnc3[nH]cnc23)CCS1,enzyme activity,inhibitor,radiometric,2 µM,inhibition,80.5%
